Bioassay records (PubChem BioAssay)
TRPC4 potent: allosterically enhances the mouse TRPC4 cation channel. Q9QUQ5. HEK293 TRPC4beta/mu-opioid, DAMGO EC20, Fluo-4 Ca2+ flux; stronger effect = higher value. B-score at 10 µM. 310,000 compounds, 0.42% hits. AID 2227;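 active = B-score of calcium response area above 5 SD of library B-scores, with initial fluorescence ratio within 5 SD of library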;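 note: B-score of integrated fluorescence ratio over time as area under calcium response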
Target sequence (Q9QUQ5 whole entry, looked up): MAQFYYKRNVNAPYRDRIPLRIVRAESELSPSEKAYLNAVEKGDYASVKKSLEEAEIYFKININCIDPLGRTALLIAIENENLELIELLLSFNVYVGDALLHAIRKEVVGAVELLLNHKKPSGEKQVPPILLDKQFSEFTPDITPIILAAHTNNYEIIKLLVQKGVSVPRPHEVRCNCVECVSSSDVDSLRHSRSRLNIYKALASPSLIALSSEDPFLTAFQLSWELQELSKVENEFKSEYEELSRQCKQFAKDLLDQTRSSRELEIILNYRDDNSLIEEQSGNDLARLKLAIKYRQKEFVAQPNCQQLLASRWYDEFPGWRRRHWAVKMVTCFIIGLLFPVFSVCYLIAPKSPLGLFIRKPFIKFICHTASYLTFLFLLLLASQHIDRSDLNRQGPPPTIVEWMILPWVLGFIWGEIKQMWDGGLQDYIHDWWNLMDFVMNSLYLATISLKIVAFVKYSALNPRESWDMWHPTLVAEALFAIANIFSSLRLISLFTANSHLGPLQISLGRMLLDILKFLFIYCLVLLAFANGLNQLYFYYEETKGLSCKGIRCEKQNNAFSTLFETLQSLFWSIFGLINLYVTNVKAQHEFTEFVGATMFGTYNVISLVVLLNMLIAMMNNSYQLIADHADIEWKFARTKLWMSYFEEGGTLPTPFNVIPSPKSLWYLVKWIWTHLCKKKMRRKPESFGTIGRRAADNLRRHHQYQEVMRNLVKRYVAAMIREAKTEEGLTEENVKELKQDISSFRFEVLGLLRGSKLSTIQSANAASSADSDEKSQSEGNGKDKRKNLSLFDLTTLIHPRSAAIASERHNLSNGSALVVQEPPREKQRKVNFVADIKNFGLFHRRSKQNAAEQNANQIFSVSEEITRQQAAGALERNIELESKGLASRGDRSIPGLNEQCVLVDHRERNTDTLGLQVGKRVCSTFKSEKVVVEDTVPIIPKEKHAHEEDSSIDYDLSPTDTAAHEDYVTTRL
TRPC6 inh: inhibitors of mouse TRPC6 channel; Q61143; HEK293-TRPC6, membrane potential dye, ACh-evoked depolarization; stronger effect = lower value; B-score at 10 µM; 310,000 compounds, 1.1% hits;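 active = B-score under library mean minus 3 SD, initial fluorescence not abnormally high, positive integrated signal ratio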;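 note: B-score derived from integrated fluorescence ratio over the kinetic read; more negative B-score means stronger inhibition of depolarization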
TRPC6 activator: mouse TRPC6 channel activation. Q61143. AID 2550. B-score at 10 µM. HEK293-TRPC6 membrane potential dye fluorescence; stronger effect = higher value. 310,000 compounds, 0.13% hits;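 active = B-score of the integrated fluorescence ratio above library mean plus 3 SD, and starting fluorescence ratio within library mean plus 5 SD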;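 note: higher score means more depolarization so channel activation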
TRPC4 agonist: activators of mouse TRPC4 channel | HEK293 TRPC4beta/mu-opioid, Fluo4 calcium fluorescence; stronger effect = higher value | B-score at 10 µM | 310,000 compounds, 0.49% hits;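 active = B-score above 5 SD of library B-scores, and initial fluorescence ratio not above library mean plus 5 SD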;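 note: positive B-score marks a calcium rise read as TRPC4 activation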
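Test system: HEK293 cells stably co-expressing mouse TRPC4beta and mu-opioid receptor | Schedule: Fluo4 dye loading 45 min at room temperature, 110 s recording | Measured by: Kinetic Fluo4 calcium fluorescence, 5 s baseline at 1 Hz | Evaluation: B score of integrated ratio | Controls: Buffer (low) and maximal DAMGO (high)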
TRPC4 block: blocks the mouse TRPC4 cation channel | B-score at 10 µM | HEK293 TRPC4beta/mu-opioid, DAMGO-evoked Fluo4 calcium flux; stronger effect = lower value | 300,000 compounds, 0.39% hits | Q9QUQ5;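 active = B-score over 3 SD under the library average, no early fluorescence shift, positive overall ratio signal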
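Material: HEK293 cells with stable TRPC4beta plus mu-opioid receptor expression; probe or stimulus: DAMGO in two steps, submaximal then maximal; technique: Fluo4 calcium fluorescence by kinetic imaging, 5 s 1 Hz baseline; measure: integrated fluorescence ratio relative to baseline, converted to per-well B score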
TRPC4 sel inh 2: second check of whether TRPC6 inhibitors also affect mouse TRPC4; shares compounds with TRPC6 inh; HEK293 TRPC4/MOR, membrane potential dye fluorescence; channel activated by saturating DAMGO dose; inhibition, % at 10 µM; 920 compounds, 42% hits;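 active = compounds whose fluorescence signal differed from control wells by over 3 SD, either direction, in both duplicate plates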
TRPC4 spec: selectivity of TRPC6 inhibitors: effect on mouse TRPC4; shares compounds with TRPC6 inh; HEK293 TRPC4/mu-opioid, membrane potential fluorescence; activity change, negative = inhibition, % at 10 µM; 920 compounds, 61% hits; AID 2777;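 active = rise or fall in signal beyond 3 SD of buffer-only wells in both replicate plates, either sign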;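 note: integrated kinetic ratio of fluorescence range over baseline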
HEK293 MPD ctr 2-1: parental HEK293 nonspecific activity of TRPC6 inhibitors, second screen; shares compounds with TRPC6 inh; parental HEK293 membrane potential dye fluorescence; maximal acetylcholine challenge after compound addition; signal change vs control, % at 10 µM; 920 compounds, 31% hits;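 active = membrane potential signal moving either way by over 3 SD of the maximum-effect control, in both duplicate plates, meaning non-specific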
HEK293 MPD ctr-1: counter-screen for TRPC6 inhibitors: effect in parental HEK293 cells; shares compounds with TRPC6 inh; parental HEK293 membrane potential dye fluorescence; membrane potential signal change, % at 10 µM; 920 compounds, 60% hits;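 active = membrane potential signal shifting up or down by more than 3 SD of buffer-only wells, on both duplicate plates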
HEK293 MPD ctr-2: checks TRPC6 modulator effects in parental HEK293 cells; membrane potential dye fluorescence; shares compounds with TRPC6 inh; 2,400 compounds, 51% hits; membrane potential signal change, % at 10 µM;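 active = membrane potential signal moves up or down beyond 5 SD from buffer-only wells, on both duplicate plates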
HEK293 MPD ctr 2-2: parental HEK293 nonspecific activity of TRPC6 modulators, second screen | shares compounds with TRPC6 inh | membrane potential dye fluorescence; after compound, maximal acetylcholine stimulation | inhibition, % at 10 µM | 2,400 compounds, 14% hits | AID 488926;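 active = membrane potential signal drops by more than 5 SD from the mean control signal, in both duplicate plates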;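 note: plate controls were acetylcholine ECmax control wells for no effect and buffer only wells for full effect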
TRPC4 ctr mod: mouse TRPC4 off-target activity of TRPC6 modulators; 2,400 compounds, 69% hits; shares compounds with TRPC6 inh; HEK293 TRPC4/mu-opioid, membrane potential fluorescence; percent change from control (negative = decrease, positive = increase), % at 10 µM; AID 488927;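 active = membrane potential signal moved up or down beyond 5 SD of buffer control wells, in both duplicate plates, actives on both sides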;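 note: plate controls were assay buffer wells for no effect and DAMGO maximal-effect wells for full effect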
TRPC4/MOR inh 2: mouse TRPC4 off-target activity of TRPC6 modulators, second screen | shares compounds with TRPC6 inh | HEK293 TRPC4/mu-opioid, membrane potential dye fluorescence; stimulated with maximal-effect DAMGO | inhibition, % at 10 µM | 2,400 compounds, 55% hits | AID 488928;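 active = drop in membrane potential signal beyond 5 SD of the control wells in both duplicate plates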;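 note: TRPC4 counter screen for TRPC6 hits run under conditions tuned for TRPC6 not TRPC4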
TRPC6 inh conf: confirmation of mouse TRPC6 inhibitors; shares compounds with TRPC6 inh; HEK293-TRPC6, membrane potential dye, ACh-evoked depolarization; inhibition, % at 10 µM; 3,300 compounds, 43% hits; AID 488960;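 active = fluorescence ratio falls more than 5 SD below the full-stimulation control mean, in both duplicate runs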;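 note: integrated fluorescence ratio of peak minus minimum over baseline after agonist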
TRPC6 act confirm: mouse TRPC6 activator confirmation. shares compounds with TRPC6 inh. HEK293-TRPC6 membrane potential dye fluorescence, FDSS. activation, % at 10 µM. 2,800 compounds, 11% hits. AID 488961;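 active = ratio signal rise beyond 5 SD above unstimulated control wells' mean, seen in both duplicate runs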;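 note: plate controls were buffer EC0 wells for no effect and acetylcholine ECmax response for full effect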
An asterisk follows results filed as active; i = inactive; / = no result shown; + = active, no number. Sampled rows, rich in hits. Any-hit rate of the full collection: about 2.3%.

SMILES | TRPC4 potent | TRPC6 inh | TRPC6 activator | TRPC4 agonist | TRPC4 block | HEK293 MPD ctr-2 | HEK293 MPD ctr 2-2 | TRPC4 ctr mod | TRPC4/MOR inh 2 | TRPC6 inh conf | TRPC6 act confirm | others
COc1ccc(Cn2c(=N)c(C(=O)NCC3CCCO3)cc3c(=O)n4ccccc4nc32)cc1 (stereo not given) | i | -6.5* | i | i | i | i | i | -10%* | 36%* | 44%* | i
COCCNc1c([N+](=O)[O-])c(=O)n(-c2ccccc2)c2ccccc12 | i | i | i | i | i | / | / | / | / | / | /
Cc1cc(OC(=O)c2ccc(Cl)cc2Cl)c([N+](=O)[O-])c(=O)[nH]1 | i | i | i | i | i | / | / | / | / | / | /
CCOC(=O)/C(=C/C=C1\Sc2cc(C)c(C)cc2N1CC)C(C)=O | i | -5* | i | i | i | + | + | 282%* | 52%* | i | /
CCCCCCc1ccc(N2C[C@H](CCCCC)[C@@H](CC(=O)NCc3ccccc3)C2=O)cc1 | i | i | 22* | i | i | 344%* | i | 77%* | i | i | 169%*
N=c1c(C(=O)NCc2ccc(F)cc2)cc2c(=O)n3ccccc3nc2n1CC1CCCO1 (stereo not given) | i | -6.7* | i | i | i | i | i | -38%* | 54%* | 59%* | i
Cc1cccc(N2CCN(c3ccc4cc(S(=O)(=O)N5CCCCC5)ccc4n3)CC2)c1C | i | i | i | i | i | / | / | / | / | / | /
Cc1ccc(SCCN2CCC(O)CCC2=O)cc1 (stereo not given) | i | i | i | i | i | / | / | / | / | / | /
Cc1ccc2nc3c(c(N)c2c1)CCN3C | i | -7.1* | i | i | -7* | / | / | / | / | 58%* | i | TRPC4 sel inh 2=51%*;TRPC4 spec=-27%*;HEK293 MPD ctr 2-1=13%*;HEK293 MPD ctr-1=-460%*
Cc1nnc(-c2ccc(Cl)cc2)nc1NCCN(C)C | i | -5* | i | i | i | i | i | i | i | i | i
c1ccc2c(Cn3ccnc3)cccc2c1 | i | i | i | i | i | / | / | / | / | / | /
CCN(CC)S(=O)(=O)c1ccc(N2CCOCC2)c(NC(=O)C23CC4CC(CC(Cl)(C4)C2)C3)c1 | i | -6.4* | i | i | i | 164%* | i | i | i | 38%* | /
CC(C)CCNC(=S)Nc1ccc2nc3n(c(=O)c2c1)CCCCC3 | i | -5.2* | i | i | i | i | i | i | i | i | i
CN1CCN(c2nc(N3CCN(CCO)CC3)nc3ccccc23)CC1 | i | -7.1* | i | i | i | -453%* | 84%* | -72%* | 72%* | 80%* | i
COC(=O)c1c(-c2ccc3ccccc3c2)csc1NC(=O)Cc1ccc(OC)c(OC)c1 | i | -5.8* | i | i | i | i | i | i | i | i | i
CC(Cl)C(=O)Nc1cc(C(F)(F)F)ccc1N1CCOCC1 (stereo not given) | i | i | i | i | i | / | / | / | / | / | /
Cc1cc(C)nc(NS(=O)(=O)c2ccc(NC(=O)CSc3nc(-c4ccccc4)c(C#N)c(=O)[nH]3)cc2)n1 | i | i | 13* | i | i | i | i | 10%* | i | i | 81%*
COc1ccc(C(CNC(=O)CCNC(=O)c2ccccc2OC)N2CCCC2)cc1 (stereo not given) | i | i | i | i | i | / | / | / | / | / | /
COC(=O)c1ccc2c(c1)C(C)(C)C(/C=C/c1ccccc1O)=[N+]2C | i | -10* | i | i | i | 410%* | 199%* | -208%* | 99%* | 106%* | i
C/C(=N/Nc1ccnc2cc(Cl)ccc12)c1ccc(O)cc1 | i | i | i | i | i | / | / | / | / | / | /
O=C(COc1ccc(Br)cc1)Nc1cc(S(=O)(=O)N2CCCCC2)ccc1N1CCCCC1 | i | i | i | i | i | / | / | / | / | / | /
CCC1(C)Cc2c(sc3[nH]c(=S)[nH]c(=S)c23)CO1 (stereo not given) | i | -8.9* | i | i | i | / | / | / | / | i | i | TRPC4 sel inh 2=i;TRPC4 spec=i;HEK293 MPD ctr 2-1=i;HEK293 MPD ctr-1=i
C#CCn1cnc2c(oc3ccccc32)c1=O | i | -5* | i | i | i | i | i | i | i | i | i
CN(Cc1ccco1)C(=O)C1CCCN(c2ncnc3c2nc2n3CCCCC2)C1 (stereo not given) | i | i | i | i | i | / | / | / | / | / | /
Cc1ccc(NC(=O)C2C3C=CC4(O3)C2C(=O)N(CCCN2CCCC2)C4C(=O)NC2CCCCC2)cc1Cl (stereo not given) | i | i | i | i | i | / | / | / | / | / | /
O=S(=O)(Nc1nc2ccccc2[nH]1)c1ccc(Cl)cc1 | i | -8.7* | i | i | i | / | / | / | / | 52%* | i | TRPC4 sel inh 2=i;TRPC4 spec=i;HEK293 MPD ctr 2-1=i;HEK293 MPD ctr-1=i
CC(C)C[C@@H](COc1ccccc1)N1CCN(CCc2ccccc2)CCC1=O | i | i | i | i | / | / | / | / | / | / | /
O=C(NCCCn1ccnc1)c1ccc(S(=O)(=O)N2CCOCC2)cc1 | i | i | i | i | i | / | / | / | / | / | /
